Source: PubChem
GASC1 inh: blocks human GASC-1 (KDM4C) demethylase activity; Q9H3R0; GST-KDM4C 2-372, H3K9me3 peptide, LANCE TR-FRET; inhibition, % at 12.5 µM; actives 0.15% (n = 96,000);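 active = mean replicate inhibition above about 25%, with at least 55% of replicates also reaching it, limit read from the data, passing the limit was not always enough; inconclusive = only one of those two conditions met; inactive = neither condition met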
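reagent = H3K9me3 peptide substrate, Fe(II), 2-oxoglutarate | system = GST-tagged GASC-1 (JMJD2C) catalytic fragment, aa 2-372 | amount = enzyme final amount 10 nM | read-out = Fall in 671/618 emission ratio as inhibition | medium = HEPES buffer, pH 7.5, plus ascorbate | schedule = 30 min reaction, 60 min detection, RT | measured by = LANCE TR-FRET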
IDH1 mut inh: inhibitors of human IDH1 R132H; IDH1 R132H reductase, diaphorase/resazurin fluorescence, 60 min; inhibition, % at 10 µM; O75874; AID 624101; actives 0.18% (n = 70,000); in the data active = inhibition above about 34%; inconclusive = no clear call, values can overlap the other calls; inactive = below about 11%;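 note: 0% = DMSO and 100% = no enzyme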
Target sequence (O75874 whole entry R132H): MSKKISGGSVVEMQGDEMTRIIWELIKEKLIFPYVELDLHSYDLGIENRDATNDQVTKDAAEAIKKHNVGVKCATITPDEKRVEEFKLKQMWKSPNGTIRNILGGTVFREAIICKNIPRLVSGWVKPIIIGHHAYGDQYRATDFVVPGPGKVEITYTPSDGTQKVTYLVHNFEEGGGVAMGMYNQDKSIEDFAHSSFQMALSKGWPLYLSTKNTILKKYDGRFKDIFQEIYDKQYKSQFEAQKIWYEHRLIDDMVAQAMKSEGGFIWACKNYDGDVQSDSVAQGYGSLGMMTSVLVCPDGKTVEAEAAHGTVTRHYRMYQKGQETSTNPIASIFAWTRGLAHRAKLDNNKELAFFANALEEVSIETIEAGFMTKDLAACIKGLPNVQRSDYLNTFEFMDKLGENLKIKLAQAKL
Pf Dd2 growth: inhibitors of Plasmodium falciparum Dd2 growth; P. falciparum Dd2 growth, SYBR Green, 72 h; stronger effect = lower value; activity change, % at 10 µM; actives 2.3% (n = 94,000); AID 1159554; in the data active = activity change below about -80%; inconclusive = no clear call, values can overlap the other calls
T cruzi growth-1: blocks T. cruzi growth in NIH3T3 culture; T. cruzi beta-gal in NIH3T3, GalScreen luminescence, 90 h; inhibition, % at 8.34 µM; actives 5.9% (n = 77,000); AID 624255;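 active = mean inhibition above about 93%, with at least 55% of replicates each passing it, limit read from the data, passing the limit was not always enough; inconclusive = only one of those two conditions holds; inactive = neither condition holds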
T cruzi growth-2: Trypanosoma cruzi proliferation inhibition; actives 72% (n = 5,600); AID 651739; shares compounds with T cruzi growth-1; inhibition, % at 8.35 µM; T. cruzi beta-gal in NIH3T3, GalScreen luminescence, 90 h;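 active = mean replicate inhibition above about 95% and at least 55% of replicates individually reaching it, limit read from the data; inconclusive = only one of the two criteria is met; inactive = neither criterion is met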
T cruzi growth-3: inhibitors of T. cruzi proliferation. shares compounds with T cruzi growth-1. T. cruzi beta-gal in NIH3T3, GalScreen luminescence, 90 h. inhibition, % at 2.09 µM. actives 21% (n = 5,600). AID 651740;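 active = mean inhibition above about 95%, with at least 55% of replicates also reaching it, limit read from the data; inconclusive = meets just one of the two conditions; inactive = meets neither condition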;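 note: plate controls were neutral control median for no effect and positive control median for full effect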
NIH3T3 tox: NIH/3T3 (mouse) viability loss; NIH/3T3 viability, CellTiter-Glo ATP luminescence, 90 h; actives 14% (n = 5,600); AID 651742; cytotoxicity (signal decrease), % at 8.35 µM; shares compounds with T cruzi growth-1;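 active = mean signal decrease across replicates above about 35% based on untreated-well scatter, with enough replicates individually passing, limit read from the data; inconclusive = no rule stated though some were filed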;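 note: 0% = median of neutral control wells and 100% = median of positive control wells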
3T3 cytotox 2: kills mouse NIH/3T3 fibroblasts; shares compounds with T cruzi growth-1; NIH/3T3 viability, CellTiter-Glo ATP luminescence, 90 h; inhibition, % at 24.9 µM; actives 56% (n = 5,600); AID 651744;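 active = mean loss of cell viability signal at or above a set limit, and enough replicates individually reaching it; inconclusive = meets only the mean limit or only the replicate share; inactive = meets neither condition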;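 note: 0% = median of neutral control wells and 100% = median of positive control wells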
Numbers without * were called inactive; ? = inconclusive; nt = no result given. Sampled rows, rich in hits. Any-hit rate of the full collection: about 5.8%.

SMILES	GASC1 inh	IDH1 mut inh	Pf Dd2 growth	T cruzi growth-1	T cruzi growth-2	T cruzi growth-3	NIH3T3 tox	3T3 cytotox 2
COc1ccc(C#Cc2cccc(-c3nc(C(=O)NCCCN4CCOCC4)cc4c3[C@@H](CCO)N(S(=O)C(C)(C)C)C4)c2)cc1OC (some centres not stated)	-2	nt	nt	62	nt	nt	nt	nt
CC(C)CC#Cc1ccc2c(c1)O[C@@H](CN(C)Cc1cccnc1)[C@H](C)CN([C@@H](C)CO)S2(=O)=O	0	19	nt	94	nt	nt	nt	nt
C[C@H]1CN([C@@H](C)CO)S(=O)(=O)c2ccc(C#Cc3cccnc3)cc2O[C@@H]1CN(C)C	-1	5	-29	11	nt	nt	nt	nt
NC(=O)C1(N2CCCCC2)CCN(CC(=O)Nc2ccc(Cl)cc2)CC1	nt	1	nt	nt	nt	nt	nt	nt
NC(=O)C(Cc1ccccc1)NS(=O)(=O)c1ccc2oc3ccccc3c2c1 (configuration not stated)	nt	0	nt	nt	nt	nt	nt	nt
CC(C)NC(=O)N1[C@H](C#N)[C@@H](c2ccc(C#CC3CC3)cc2)[C@@H]1CO	1	nt	-32	?	109*	82	9	7
C[C@H](CO)N1C[C@H](C)[C@@H](CN(C)Cc2ccccc2)Oc2cc(Br)ccc2S1(=O)=O	3	0	-21	104	nt	nt	nt	nt
Cc1cccc(-c2ccc([C@@H]3[C@H]4CN(C(=O)NC(C)C)CCCCN4[C@H]3CO)cc2)c1	-1	nt	17	91	nt	nt	nt	nt
O=C(C[C@H]1CC[C@@H]2[C@H](COC[C@@H](O)CN2Cc2ccc3c(c2)OCO3)O1)Nc1ccc(-c2ccccc2)cc1	2	nt	-32	89	nt	nt	nt	nt
CCn1c(SCC(=O)c2ccc(OC)cc2)nnc1-c1ccc(C)cc1	nt	0	nt	nt	nt	nt	nt	nt
COCC#Cc1ccc([C@H]2[C@@H](CO)N3CCCCN(Cc4cccnc4)C[C@@H]23)cc1	-1	nt	-8	101*	88	81	-17	4
COc1cccc(C(=O)Nc2ccc3c(c2)OC[C@@H](C)N(CCc2ccccc2)C[C@@H](C)[C@@H](OC)CN(C)C3=O)c1	1	0	-55	68	nt	nt	nt	nt
O=C(CN1CCOCC1)N1CCCCN2[C@H](C1)[C@H](c1ccc(C#Cc3ccccc3F)cc1)[C@@H]2CO	0	nt	-6	107*	55	22	32	89*
CC(C)[C@@H]1CC[C@@]2(C)[C@H](O)CC[C@@](C)(O)[C@@H]2[C@@H]1OC(=O)/C=C/c1ccccc1	nt	0	nt	nt	nt	nt	nt	nt
CO[C@@H]1CN(C)C(=O)c2cc(NS(=O)(=O)c3ccccc3)ccc2OC[C@H](C)N(Cc2nccs2)C[C@@H]1C	-1	0	-22	111*	74	2	18	45*
C[C@@H]1CN([C@H](C)CO)S(=O)(=O)c2ccc(C#Cc3ccncc3)cc2O[C@H]1CN(C)C(=O)Nc1ccc2c(c1)OCO2	13	nt	-54	35	nt	nt	nt	nt
C[C@@H]1CN([C@H](C)CO)C(=O)Cc2cc(NC(=O)c3ccncc3)ccc2O[C@H]1CN(C)Cc1ccc(Oc2ccccc2)cc1	0	0	-17	105*	109*	36	4	103*
C[C@H](CO)N1C[C@H](C)[C@H](CN(C)C(=O)Nc2cc(F)ccc2F)Oc2cc(C#CC3CCCC3)ccc2S1(=O)=O	-1	0	-39	nt	nt	nt	nt	nt
CN(C)CC(=O)N1CCCCN2[C@@H](CO)[C@H](c3ccc(/C=C/c4ccccc4)cc3)[C@@H]2C1	-1	nt	-64	97*	?	102*	117*	102*
COC(=O)[C@H]1[C@H](CO)[C@H]2Cn3c(ccc(/C=C/c4ccccc4)c3=O)[C@H]2N1C(=O)c1cnccn1	-2	nt	-11	101*	40	8	-14	40*
C[C@H](CO)N1C[C@H](C)[C@@H](CN(C)C(=O)Nc2ccc(C(F)(F)F)cc2)Oc2cc(-c3ccncc3)ccc2S1(=O)=O	0	6	-47	103*	110*	87	13	48*
CCC(=O)N1CC[C@@H]2[C@H]1c1cc(-c3ccc(C(=O)N(C)C)cc3)ccc1N[C@@H]2CO	1	nt	-4	105*	?	53	0	14
COc1cccc(NC(=O)N(C)C[C@H]2Oc3cc(-c4ccccc4F)ccc3S(=O)(=O)N([C@H](C)CO)C[C@@H]2C)c1	-2	0	-41	?	98*	-20	7	?
C[C@@H]1CN([C@@H](C)CO)C(=O)c2cc(NS(=O)(=O)c3ccc(Cl)cc3)ccc2O[C@@H](C)CCCCO[C@@H]1CN(C)Cc1ccccc1	-1	nt	-32	100*	89	71	-37	105*
COc1ccc(CN(C)C[C@H]2OCCCC[C@H](C)Oc3ccc(NC(=O)Nc4ccc(OC)cc4)cc3C(=O)N([C@H](C)CO)C[C@@H]2C)cc1	1	nt	-1	42	nt	nt	nt	nt
SMILES	GASC1 inh	IDH1 mut inh	Pf Dd2 growth	T cruzi growth-1	T cruzi growth-2	T cruzi growth-3	NIH3T3 tox	3T3 cytotox 2
COc1cccc(NC(=O)C(C)N(c2ccc(Cl)cc2)S(C)(=O)=O)c1 (configuration not stated)	nt	0	nt	nt	nt	nt	nt	nt
COc1cc2c(cc1OC)CN(C(=O)CSc1ncnc3sc4c(c13)CCC(C)C4)CC2 (configuration not stated)	nt	0	nt	nt	nt	nt	nt	nt
C/C=C/c1ccc2c(c1)O[C@H](CN(C)Cc1cccnc1)[C@@H](C)CN([C@H](C)CO)S2(=O)=O	0	?	-22	106*	103*	100*	48*	71*
CCCC#Cc1ccc([C@H]2[C@H](C#N)N(C(=O)C3CC3)[C@H]2CO)cc1	-1	nt	-24	106*	107*	89	-4	32*
NC(=O)c1c(NC(=O)C2CC(=O)N(c3ccc(Cl)cc3)C2)sc2c1CCCC2 (configuration not stated)	nt	0	nt	nt	nt	nt	nt	nt
COc1c2c(c(O)c3c(=O)c4c(OC)c(O)ccc4oc13)C1CCCC(C)(O2)O1 (configuration not stated)	nt	1	nt	nt	nt	nt	nt	nt
O=[N+]([O-])c1ccc(OCc2nc(-c3ccccn3)no2)cc1	nt	0	nt	nt	nt	nt	nt	nt
C[C@@H]1CCCCO[C@@H](CN(C)C(=O)C2CCCCC2)[C@H](C)CN([C@H](C)CO)C(=O)c2cc(N(C)C)ccc2O1	6	-1	8	?	3	-6	-9	-4
O=C(Cc1ccccc1)N1CC[C@@H]2[C@H]1c1cc(-c3ccccc3F)ccc1N[C@@H]2CO	1	nt	-15	113*	89	67	-10	53*
CC(C)CC#Cc1ccc2c(c1)O[C@H](CN(C)Cc1cncnc1)[C@H](C)CN([C@H](C)CO)S2(=O)=O	0	-1	-4	22	nt	nt	nt	nt
N#Cc1ccccc1NC(=O)COc1ccccc1[N+](=O)[O-]	nt	0	nt	nt	nt	nt	nt	nt
COc1ccc(OC)c(C(C)NC(=O)Nc2ccc([N+](=O)[O-])cc2OC)c1 (configuration not stated)	nt	0	nt	nt	nt	nt	nt	nt
COCC(=O)N1[C@H](C#N)[C@H](c2ccc(C#Cc3ccccc3F)cc2)[C@H]1CO	0	nt	-36	106*	99*	20	-17	?
COc1ccc(-c2ccc3c(c2)[C@@H]2[C@@H](CCN2S(=O)(=O)C2=NC(C)C=N2)[C@@H](CO)N3C)cc1 (some centres not stated)	3	nt	-18	?	103*	80	-17	-1
CSc1scc(N)c1S(=O)(=O)C(C)C	nt	0	nt	nt	nt	nt	nt	nt
CN1c2ccc(-c3ccccc3F)cc2[C@H]2[C@H](CCN2C(=O)Cc2ccccn2)[C@@H]1CO	3	nt	-16	88	nt	nt	nt	nt
O=C(CN1CCOCC1)N1CCCCN2[C@H](CO)[C@H](c3ccc(C#Cc4ccccc4F)cc3)[C@H]2C1	1	nt	-20	118*	87	20	19	95*
